From ChEMBL document CHEMBL1131800, “Novel carbonic anhydrase isozymes I, II and IV activators incorporating sulfonyl-histamino moieties” (Bioorg Med Chem Lett, 1999)

How the values were obtained:
[1] = biological target: Carbonic anhydrase 2 (Homo sapiens) (UniProt P00918); assay: In vitro binding affinity against human carbonic anhydrase II (hCA-II human cloned isozyme).
In short: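 Human cloned CA II (3.5 nM) preincubated 10 min at room temperature with activator, then esterase assay following 4-nitrophenolate formation (ε 18,400 M-1·cm-1) at pH 7.40. Nonenzymatic hydrolysis was subtracted. Activator was diluted in water from a 1 mM stock down to 0.1 nM. Activation constant Ka is the mean of at least three determinations.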

[2] = biological target: Carbonic anhydrase 1 (Homo sapiens) (UniProt P00915); assay: In vitro binding affinity against human carbonic anhydrase I (hCA-I human cloned isozyme).
In short: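 Human cloned CA I (12 nM) preincubated 10 min at room temperature with activator, then esterase assay on 4-nitrophenyl ester hydrolysis. Read-out was 4-nitrophenolate (ε 18,400 M-1·cm-1) at pH 7.40, with nonenzymatic rate subtracted. Activator stock was 1 mM in distilled-deionized water, diluted down to 0.1 nM. Ka is the mean of ≥3 determinations.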

[3] = biological target: T1, Carbonic anhydrase 4 (Bos taurus) (UniProt Q95323); assay: In vitro […] activity against bovine carbonic anhydrase IV (bCA IV) purified from lung microsomes.
T1 sequence (whole entry): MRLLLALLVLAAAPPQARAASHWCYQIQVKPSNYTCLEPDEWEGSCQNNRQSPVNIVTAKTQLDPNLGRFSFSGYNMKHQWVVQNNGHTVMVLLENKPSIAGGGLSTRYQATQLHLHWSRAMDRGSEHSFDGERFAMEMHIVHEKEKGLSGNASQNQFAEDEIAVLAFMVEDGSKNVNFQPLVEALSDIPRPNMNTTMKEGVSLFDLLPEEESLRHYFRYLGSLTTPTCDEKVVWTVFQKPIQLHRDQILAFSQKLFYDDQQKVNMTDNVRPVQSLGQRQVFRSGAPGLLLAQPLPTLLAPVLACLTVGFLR
In short: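 Bovine lung microsomal CA IV (31 nM) was preincubated 10 min at room temperature with activator, then assayed by the esterase method. 4-Nitrophenolate formation was measured at pH 7.40 (ε 18,400 M-1·cm-1), minus the uncatalysed rate. Activator came from a 1 mM aqueous stock diluted to 0.1 nM. Ka is the mean of ≥3 runs.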

Chain of Carbonic anhydrase 1 (Homo sapiens) (P00915 2-261 limits assumed): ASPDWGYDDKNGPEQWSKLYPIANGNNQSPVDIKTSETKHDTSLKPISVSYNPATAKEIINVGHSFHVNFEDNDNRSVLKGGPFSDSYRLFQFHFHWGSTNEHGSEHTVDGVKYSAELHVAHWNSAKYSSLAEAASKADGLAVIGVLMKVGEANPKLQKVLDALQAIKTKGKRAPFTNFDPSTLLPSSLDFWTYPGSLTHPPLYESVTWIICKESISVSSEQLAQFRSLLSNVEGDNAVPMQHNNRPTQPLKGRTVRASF

Structure (SMILES)	Ka [1]	Ka [2]	Ka [3]
O=S(=O)(NCCc1c[nH]cn1)C(F)(F)C(F)(F)C(F)(F)C(F)(F)C(F)(F)C(F)(F)C(F)(F)C(F)(F)F	0.5 µM	0.007 µM	0.03 µM
O=C(O)c1ccccc1S(=O)(=O)NCCc1c[nH]cn1	1.2 µM	0.06 µM	0.12 µM
O=C(O)c1c(Br)c(Br)c(Br)c(Br)c1S(=O)(=O)NCCc1c[nH]cn1	0.3 µM	0.05 µM	0.1 µM
O=S(=O)(NCCc1c[nH]cn1)c1ccc(Cl)cc1	13 µM	0.1 µM	2.5 µM
Nc1ccc(S(=O)(=O)NCCc2c[nH]cn2)cc1	14 µM	0.13 µM	4.1 µM
CC1(C)C2CCC1(CS(=O)(=O)NCCc1c[nH]cn1)C(=O)C2 (stereo unspecified)	15 µM	0.17 µM	5.4 µM
O=S(=O)(NCCc1c[nH]cn1)C(F)(F)C(F)(F)C(F)(F)C(F)(F)F	0.9 µM	0.01 µM	0.05 µM
O=S(=O)(NCCc1c[nH]cn1)c1ccc(I)cc1	10 µM	0.08 µM	3.2 µM
O=S(=O)(Cc1ccccc1)NCCc1c[nH]cn1	34 µM	0.18 µM	5.4 µM
O=S(=O)(NCCc1c[nH]cn1)C(F)(F)F	1.2 µM	0.013 µM	0.15 µM
Cc1cc(C)c(S(=O)(=O)NCCc2c[nH]cn2)c(C)c1	35 µM	0.25 µM	5.9 µM
COc1ccc(S(=O)(=O)NCCc2c[nH]cn2)cc1	22 µM	0.2 µM	6.5 µM
O=S(=O)(NCCc1c[nH]cn1)c1ccc(F)cc1	12 µM	0.11 µM	2.4 µM
O=S(=O)(NCCc1c[nH]cn1)c1cc(Cl)cc(Cl)c1O	7 µM	0.1 µM	0.09 µM
Cc1ccccc1S(=O)(=O)NC(=O)NCCc1c[nH]cn1	0.15 µM	0.006 µM	0.03 µM
O=C(NCCc1c[nH]cn1)NS(=O)(=O)c1ccc(Cl)cc1	0.08 µM	0.003 µM	0.01 µM
O=C(O)c1cccc(S(=O)(=O)NCCc2c[nH]cn2)c1	0.5 µM	0.05 µM	0.07 µM
CN(C)S(=O)(=O)NCCc1c[nH]cn1	13 µM	0.15 µM	5.3 µM
O=S(=O)(NCCc1c[nH]cn1)c1ccccc1	30 µM	0.21 µM	5 µM

Structure (SMILES)	Ka [1]	Ka [2]	Ka [3]
Cc1ccc(S(=O)(=O)NCCc2c[nH]cn2)cc1	28 µM	0.24 µM	7 µM
O=S(=O)(NCCc1c[nH]cn1)c1ccc(Br)cc1	10 µM	0.09 µM	3 µM
O=C(O)c1ccc(S(=O)(=O)NCCc2c[nH]cn2)cc1	0.8 µM	0.06 µM	0.1 µM
O=S(=O)(NCCc1c[nH]cn1)c1c(F)c(F)c(F)c(F)c1F	0.1 µM	0.006 µM	0.04 µM
O=S(=O)(NCCc1c[nH]cn1)c1ccc2ccccc2c1	9 µM	0.24 µM	3.5 µM
O=[N+]([O-])c1ccccc1S(=O)(=O)NCCc1c[nH]cn1	8 µM	0.13 µM	1.6 µM
O=[N+]([O-])c1ccc(S(=O)(=O)NCCc2c[nH]cn2)cc1	10 µM	0.14 µM	1.8 µM
O=S(=O)(NCCc1c[nH]cn1)c1cccc2ccccc12	10 µM	0.26 µM	3.6 µM
NCCc1c[nH]cn1	125 µM	2 µM	41 µM
CC(=O)Nc1ccc(S(=O)(=O)NCCc2c[nH]cn2)cc1	20 µM	0.21 µM	6 µM
O=C(NCCc1c[nH]cn1)NS(=O)(=O)c1ccc(F)cc1	0.09 µM	0.004 µM	0.02 µM
O=S(=O)(NCCc1c[nH]cn1)c1cc(Cl)ccc1Cl	5 µM	0.08 µM	0.1 µM
O=[N+]([O-])c1ccc(S(=O)(=O)NCCc2c[nH]cn2)cc1Cl	6 µM	0.12 µM	1.4 µM
O=S(=O)(NCCc1c[nH]cn1)c1cccs1	5 µM	0.09 µM	1.1 µM
O=[N+]([O-])c1cccc(S(=O)(=O)NCCc2c[nH]cn2)c1	9 µM	0.12 µM	1.5 µM
O=S(=O)(NCCc1c[nH]cn1)C(Cl)(Cl)Cl	13 µM	0.018 µM	3.6 µM
CN(C)c1cccc2c(S(=O)(=O)NCCc3c[nH]cn3)cccc12	9 µM	0.28 µM	3.2 µM
Cc1ccc(S(=O)(=O)NC(=O)NCCc2c[nH]cn2)cc1	0.1 µM	0.005 µM	0.02 µM
